Screening data deposited in PubChem by several laboratories.
Compounds with a hit are over-represented: about 2.5% of the library has one in this group of screens.
SENP1 FRET inh = human SENP1 catalytic domain inhibitors, primary screen, biochemical, FRET, uHTS; Sentrin-specific protease 1 (Homo sapiens), Q9P0U3; recombinant SENP1 catalytic domain, CyPet-SUMO1-YPet FRET cleavage; inhibition, % at 10 µM; 0.21% of 360,000 active;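 active means inhibition at least 30% at 10 µM, raw YFP signal under a set limit, fluorescence ratio 0.5 to 1.5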;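 further: 0% = enzyme with DMSO and 100% = no enzyme wells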
Target sequence (Q9P0U3 419-644 limits assumed): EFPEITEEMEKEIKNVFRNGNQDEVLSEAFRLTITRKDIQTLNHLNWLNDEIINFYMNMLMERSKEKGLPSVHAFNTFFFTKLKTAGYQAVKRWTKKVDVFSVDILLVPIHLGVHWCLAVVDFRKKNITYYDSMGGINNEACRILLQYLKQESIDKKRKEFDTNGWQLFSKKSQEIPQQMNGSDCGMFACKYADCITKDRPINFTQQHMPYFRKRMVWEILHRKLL
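Compound: 10 µM single point, 0.5% DMSO; Test system: hSENP1 catalytic domain, recombinant; Timing: 50 min reaction at room temperature; Technique: FRET, CFP and YFP emission; Control set: no-enzyme wells low, DMSO-plus-enzyme wells high control.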
ABHD5-PLIN5 inh = ABHD5-PLIN5 interaction inhibitors, primary screen, cell lysate, split luciferase complementation, luminescence; inhibition, % at 4 µM; Perilipin-5 (Homo sapiens) + 1-acylglycerol-3-phosphate O-acyltransferase ABHD5 (Homo …; 0.78% of 360,000 active; Split G. princeps luciferase complementation, 4 h; AID 602281, 2012;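 active means inhibition above the mean inhibition across every tested compound plus 3 SD, cut at about 22% in these data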;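 further: 0% = DMSO only wells and the 100% control is not disclosed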
NadD inh = inhibitors of S. aureus NadD, primary screen, biochemical, colorimetric, uHTS | Nicotinate-nucleotide adenylyltransferase NadD (Staphylococcus aureus N315) | purified NadD enzyme, colorimetric absorbance read-out | inhibition, % at 20 µM | 0.78% of 360,000 active; in the data active means inhibition above about 26%
GRK2 aptamer HTS = compounds blocking aptamer binding on GRK2 – biochemical, human GRK2, bead flow cytometry, HTS, primary screen | 0.59% of 330,000 active | FAM-aptamer displacement from GRK2 | inhibition of aptamer binding, % at 10 µM | Beta-adrenergic receptor kinase 1 (Homo sapiens), P25098 | AID 488847, 2010;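 active means inhibition of aptamer binding above 40%, roughly 3 SD of noise, on plates passing a quality check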;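 further: median bead fluorescence of bound FAM aptamer so fluorescent compounds give negative values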
Beta2AR agonist = beta2AR agonists driving receptor internalization, primary screen, cell-based, FAP fluorogen, flow cytometry; Beta-2 adrenergic receptor (Homo sapiens), P07550; Am2.2-beta2AR cells; response, % (test concentration not listed); 0.43% of 340,000 active; AID 504454, 2011;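 active means response above a set limit, near 3 SD of response in nonfluorescent compounds, cut at about 42% in these data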
Target sequence (P07550 whole entry, looked up): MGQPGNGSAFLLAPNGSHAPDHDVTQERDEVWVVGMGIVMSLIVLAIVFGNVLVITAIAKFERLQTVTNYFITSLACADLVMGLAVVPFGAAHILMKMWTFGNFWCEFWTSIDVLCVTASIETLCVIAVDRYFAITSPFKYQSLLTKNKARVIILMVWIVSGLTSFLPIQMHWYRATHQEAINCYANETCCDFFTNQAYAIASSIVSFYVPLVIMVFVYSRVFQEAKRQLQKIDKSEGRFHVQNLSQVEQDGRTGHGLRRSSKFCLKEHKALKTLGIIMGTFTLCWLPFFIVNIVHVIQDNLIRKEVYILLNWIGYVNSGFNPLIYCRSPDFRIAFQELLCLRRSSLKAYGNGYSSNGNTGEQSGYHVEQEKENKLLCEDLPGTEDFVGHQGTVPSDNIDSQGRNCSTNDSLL
B2AR ag CP1 = beta2AR agonists via receptor internalization, confirmation, cell-based, FAP fluorogen, flow cytometry, single point, cherry pick 1; shares compounds with Beta2AR agonist; percent response (surface receptor), % at 10 µM; Am2.2-beta2AR cells, FAP surface receptor; active compounds read low; 25% of 1,100 active;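 active means surface receptor percent response at or below 58%, roughly 3 SD from nonfluorescent compounds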
B2AR FAP counter = flagged in Am2.2 fluorescence counterscreen for beta-2AR agonists; Am2.2 cells, FAP fluorogen flow cytometry; active compounds read low; AID 588765; 1,100 tested, under 10 active; calls only at 10 µM; shares compounds with Beta2AR agonist;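 active means percent response below a set limit in fluorescence channel 1 and below 50% in channel 8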
The depositor's hits bear a star; ! = a repeat was not active.

Results for CCn1nc(NS(=O)(=O)c2ccccc2)c2cc3ccccc3nc21 ?
SENP1 FRET inh: -8; ABHD5-PLIN5 inh: -9; NadD inh: 3; GRK2 aptamer HTS: 1; Beta2AR agonist: 3

Results for CN(c1cccc(NC(=O)c2ccc(Cl)c(S(=O)(=O)Nc3ccccc3)c2)c1)S(C)(=O)=O ?
SENP1 FRET inh: 2; ABHD5-PLIN5 inh: 4; NadD inh: -3; GRK2 aptamer HTS: 3; Beta2AR agonist: 8

What do the screens show for `Cc1ncc(CN2CCCC(C(=O)Nc3ccc(-c4cccc(F)c4)cc3)C2)cn1` (centres undefined)?
SENP1 FRET inh: 0; ABHD5-PLIN5 inh: 12; NadD inh: -2; GRK2 aptamer HTS: 0; Beta2AR agonist: 91*; B2AR ag CP1: 21*; B2AR FAP counter: inactive

What do the screens show for `COc1cccc(OC)c1OCC(O)CN1CCN(c2ccccc2)CC1` (centres undefined)?
SENP1 FRET inh: -2; ABHD5-PLIN5 inh: 4; NadD inh: -4; GRK2 aptamer HTS: 1; Beta2AR agonist: 48*; B2AR ag CP1: 126; B2AR FAP counter: inactive

How did COc1ccccc1N1CCN(C(=O)CCC(=O)Nc2nnc(C(C)C)s2)CC1 do in these assays?
SENP1 FRET inh: -2; ABHD5-PLIN5 inh: 2; NadD inh: 4; GRK2 aptamer HTS: 0; Beta2AR agonist: -1

Results for COc1cc2nc(CN3CCN(C(C)=O)CC3)[nH]c(=O)c2cc1OC ?
SENP1 FRET inh: 2; ABHD5-PLIN5 inh: 0; NadD inh: -4; GRK2 aptamer HTS: 0; Beta2AR agonist: -3

Results for Cc1ccc(C(=O)c2coc3ccc(O)cc23)cc1 ?
SENP1 FRET inh: 2; ABHD5-PLIN5 inh: 3; NadD inh: -2; GRK2 aptamer HTS: 1; Beta2AR agonist: 9

Results for COc1ccc(-c2cc(C(F)(F)F)n3nc(C(=O)O)cc3n2)cc1OC ?
SENP1 FRET inh: -19; ABHD5-PLIN5 inh: 5; NadD inh: -1; GRK2 aptamer HTS: 4; Beta2AR agonist: 52*; B2AR ag CP1: 99; B2AR FAP counter: inactive

Results for CCN(CCO)c1ncnc2c1sc1nc(CC(C)C)c3c(c12)CC(C)(C)OC3 ?
SENP1 FRET inh: 1; ABHD5-PLIN5 inh: 7; NadD inh: -4; GRK2 aptamer HTS: 0; Beta2AR agonist: 23; B2AR ag CP1: 25*; B2AR FAP counter: inactive

Results for O=C1OC(c2ccccc2)(c2ccccc2)c2ccccc21 ?
SENP1 FRET inh: 2; ABHD5-PLIN5 inh: 3; NadD inh: -5; Beta2AR agonist: 56*; B2AR ag CP1: 66; B2AR FAP counter: inactive

What do the screens show for `Cc1cccc(Nc2n[nH]c(C)c2[N+](=O)[O-])c1`?
SENP1 FRET inh: 1; ABHD5-PLIN5 inh: 5; NadD inh: 0; GRK2 aptamer HTS: 6; Beta2AR agonist: 64*; B2AR ag CP1: 114; B2AR FAP counter: inactive

How did N#Cc1ccc(CC(=O)c2ccccc2)[nH]c1=O do in these assays?
SENP1 FRET inh: -35; ABHD5-PLIN5 inh: -8; NadD inh: 7; Beta2AR agonist: 9

Results for O=C(NCC(=O)N1CCN(Cc2c(F)cccc2Cl)CC1)c1cccc(Cl)c1 ?
SENP1 FRET inh: 0; ABHD5-PLIN5 inh: -3; NadD inh: -11; Beta2AR agonist: -5

What do the screens show for `O=C(COC(=O)Cc1ccc(F)cc1)NC(=O)c1ccccc1`?
SENP1 FRET inh: 1; ABHD5-PLIN5 inh: 1; NadD inh: -3; GRK2 aptamer HTS: 5; Beta2AR agonist: -5

Results for COc1ccccc1N=Cc1c(C)[nH]n(-c2ccc(C)cc2C)c1=O ?
SENP1 FRET inh: -3; ABHD5-PLIN5 inh: -1; NadD inh: 0; GRK2 aptamer HTS: 0; Beta2AR agonist: -11

How did COC(=O)C1=C(CS(=O)(=O)c2ccccc2)NC(=O)NC1c1ccc(OC)c(OC)c1 (centres undefined) do in these assays?
SENP1 FRET inh: 1; ABHD5-PLIN5 inh: 1; NadD inh: -6; GRK2 aptamer HTS: 0; Beta2AR agonist: -1

Results for Cc1cc(C)n2nc(C(=O)N3CCCC(Nc4ccc(C(C)C)cc4)C3)cc2n1 (centres undefined) ?
SENP1 FRET inh: 0; ABHD5-PLIN5 inh: -1; NadD inh: -2; GRK2 aptamer HTS: 4; Beta2AR agonist: 3

What do the screens show for `Nc1cc(N)cc(-c2nc3ccccc3o2)c1`?
SENP1 FRET inh: -14; ABHD5-PLIN5 inh: 3; NadD inh: 7; GRK2 aptamer HTS: 0; Beta2AR agonist: 43*; B2AR ag CP1: 116; B2AR FAP counter: inactive

What do the screens show for `O=[N+]([O-])c1ccc(N2CCN(Cc3ccccc3)CC2)s1`?
SENP1 FRET inh: -20; ABHD5-PLIN5 inh: 11; NadD inh: -2; GRK2 aptamer HTS: 2; Beta2AR agonist: -6

Results for COc1cccc(CNc2ccc(N3CCCCC3)cc2)c1OC ?
SENP1 FRET inh: 7; ABHD5-PLIN5 inh: -17; NadD inh: -6; GRK2 aptamer HTS: 0; Beta2AR agonist: 8

Results for C=CCn1c(SCc2ccc(F)cc2)nnc1-c1sc2nc(C)cc(C)c2c1N ?
SENP1 FRET inh: -107; ABHD5-PLIN5 inh: -1; NadD inh: 0; GRK2 aptamer HTS: 0; Beta2AR agonist: 109*; B2AR ag CP1: 28*; B2AR FAP counter: inactive

Results for CC(C)Cc1cc(CNC(=O)C2CCC(=O)N(Cc3cccc(C(F)(F)F)c3)C2)on1 (centres undefined) ?
SENP1 FRET inh: -3; ABHD5-PLIN5 inh: -4; NadD inh: -2; GRK2 aptamer HTS: 4; Beta2AR agonist: -14

What do the screens show for `Cc1onc(-c2ccccc2)c1C(N)=O`?
SENP1 FRET inh: 0; ABHD5-PLIN5 inh: 4; NadD inh: 8; GRK2 aptamer HTS: 2; Beta2AR agonist: 7

What do the screens show for `OCCNCC(O)Cn1c2ccccc2c2ccccc21` (centres undefined)?
SENP1 FRET inh: 1; ABHD5-PLIN5 inh: -4; NadD inh: -6; GRK2 aptamer HTS: 0; Beta2AR agonist: -4
